From ChEMBL document CHEMBL4017520, “Discovery, Structure-Activity Relationship, and Antiparkinsonian Effect of a Potent and Brain-Penetrant Chemical Series of Positive Allosteric Modulators of Metabotropic Glutamate Receptor 4” (J Med Chem, 2017) come the findings set out here.

The species named for one data set is Homo sapiens. Description: Selectivity ratio of compound effect for positive allosteric modulation of recombinant human mGlu4 receptor to compound effect for activity at human mGlu6 receptor.
In data set [1] the target is Metabotropic glutamate receptor 3 (Homo sapiens) (UniProt Q14832). Description: Activity at human mGlu3 receptor expressed in HEK293 cells co-expressing Gi/Gq assessed as effect on intracellular calcium level up to 10 uM after 10 mins by Fluo4-AM dye based fluorescence assay. It counts as functional, cell-based. In short, it runs like this: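 HEK-293 cells transiently expressing the human mGluR with a promiscuous or chimeric G protein were serum-starved 3 h and loaded 1.5 h with 1 μM Fluo4-AM. Compound alone was added in assay buffer, and calcium fluorescence (ex 485/em 525) was recorded for 10 min as agonist readout.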
Metabotropic glutamate receptor 3 (Homo sapiens), sequence (Q14832 23-879 limits assumed): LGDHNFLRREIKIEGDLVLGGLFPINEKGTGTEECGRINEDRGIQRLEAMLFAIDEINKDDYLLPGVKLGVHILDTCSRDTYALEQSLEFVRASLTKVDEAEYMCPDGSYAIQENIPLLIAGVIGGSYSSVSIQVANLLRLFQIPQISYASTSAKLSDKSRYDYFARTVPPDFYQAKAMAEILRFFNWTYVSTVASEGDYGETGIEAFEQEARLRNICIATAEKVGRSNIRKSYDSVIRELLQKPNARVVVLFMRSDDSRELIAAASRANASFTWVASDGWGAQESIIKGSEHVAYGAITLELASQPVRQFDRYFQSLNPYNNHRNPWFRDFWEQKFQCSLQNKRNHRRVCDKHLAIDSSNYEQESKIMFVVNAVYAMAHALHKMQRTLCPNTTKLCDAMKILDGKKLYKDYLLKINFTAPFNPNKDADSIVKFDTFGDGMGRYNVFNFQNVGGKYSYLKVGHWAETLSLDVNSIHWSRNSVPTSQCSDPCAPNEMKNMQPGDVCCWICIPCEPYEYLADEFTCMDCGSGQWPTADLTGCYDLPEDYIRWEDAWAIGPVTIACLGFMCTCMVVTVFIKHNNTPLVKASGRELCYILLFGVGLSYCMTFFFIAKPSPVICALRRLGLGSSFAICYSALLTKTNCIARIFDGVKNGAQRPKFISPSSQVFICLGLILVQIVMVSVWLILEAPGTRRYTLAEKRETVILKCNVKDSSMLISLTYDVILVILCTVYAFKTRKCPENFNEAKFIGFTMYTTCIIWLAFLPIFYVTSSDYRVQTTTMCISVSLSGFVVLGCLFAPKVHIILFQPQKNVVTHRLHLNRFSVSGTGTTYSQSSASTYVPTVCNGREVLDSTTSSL

The species named for data set [2] is Rattus norvegicus. Description: Activity at NMDA glutamate receptor in rat cerebral cortex at 10 uM. An outline of the steps:
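Inhibition of orthosteric ligand binding to NMDA, AMPA and kainate receptors on rat cerebral cortex membranes, tested up to 10 μM.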

In data set [3] the target is D(1A) dopamine receptor (Homo sapiens) (UniProt P21728). Description: Positive allosteric modulation of D1 receptor (unknown origin) at 10 uM.
D(1A) dopamine receptor (Homo sapiens), sequence (P21728 whole entry): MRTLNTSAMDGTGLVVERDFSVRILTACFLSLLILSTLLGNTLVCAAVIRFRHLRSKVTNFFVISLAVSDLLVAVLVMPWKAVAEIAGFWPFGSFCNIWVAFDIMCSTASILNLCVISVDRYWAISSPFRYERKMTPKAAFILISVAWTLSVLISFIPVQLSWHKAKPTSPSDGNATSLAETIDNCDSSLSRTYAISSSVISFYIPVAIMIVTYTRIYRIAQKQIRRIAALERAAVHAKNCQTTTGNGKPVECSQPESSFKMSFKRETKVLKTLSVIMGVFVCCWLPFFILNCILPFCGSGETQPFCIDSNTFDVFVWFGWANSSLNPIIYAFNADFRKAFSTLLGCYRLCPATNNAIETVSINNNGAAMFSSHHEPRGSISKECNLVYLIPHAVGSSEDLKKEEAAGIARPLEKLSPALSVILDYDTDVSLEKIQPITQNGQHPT
Data set [4] addresses D(2) dopamine receptor (Homo sapiens) (UniProt P14416). The data set is described as follows: Agonist activity at D2L receptor (unknown origin) at 10 uM.
For data set [5] the target is unchanged. Description: Positive allosteric modulation of D2L receptor (unknown origin) at 10 uM.
The target in data set [6] is Adenosine receptor A2a (Homo sapiens) (UniProt P29274). The data set is described as follows: Agonist activity at A2A receptor (unknown origin) at 10 uM.
Adenosine receptor A2a (Homo sapiens), sequence (P29274 whole entry): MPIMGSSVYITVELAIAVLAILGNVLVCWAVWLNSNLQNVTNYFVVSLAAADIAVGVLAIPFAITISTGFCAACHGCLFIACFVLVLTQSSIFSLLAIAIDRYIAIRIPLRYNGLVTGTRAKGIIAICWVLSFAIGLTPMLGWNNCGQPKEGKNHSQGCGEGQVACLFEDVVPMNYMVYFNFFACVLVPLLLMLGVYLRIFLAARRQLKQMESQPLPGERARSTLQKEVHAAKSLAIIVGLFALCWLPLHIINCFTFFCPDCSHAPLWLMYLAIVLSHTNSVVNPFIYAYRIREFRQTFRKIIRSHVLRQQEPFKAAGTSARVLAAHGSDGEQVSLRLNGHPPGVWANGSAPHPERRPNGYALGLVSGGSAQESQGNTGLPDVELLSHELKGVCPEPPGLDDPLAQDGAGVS
Data set [7] deals with Receptor-type tyrosine-protein kinase FLT3 (Homo sapiens) (UniProt P36888). The data set is described as follows: Inhibition of Flt3 (unknown origin) at 10 uM relative to control.
Receptor-type tyrosine-protein kinase FLT3 (Homo sapiens), sequence (P36888 whole entry): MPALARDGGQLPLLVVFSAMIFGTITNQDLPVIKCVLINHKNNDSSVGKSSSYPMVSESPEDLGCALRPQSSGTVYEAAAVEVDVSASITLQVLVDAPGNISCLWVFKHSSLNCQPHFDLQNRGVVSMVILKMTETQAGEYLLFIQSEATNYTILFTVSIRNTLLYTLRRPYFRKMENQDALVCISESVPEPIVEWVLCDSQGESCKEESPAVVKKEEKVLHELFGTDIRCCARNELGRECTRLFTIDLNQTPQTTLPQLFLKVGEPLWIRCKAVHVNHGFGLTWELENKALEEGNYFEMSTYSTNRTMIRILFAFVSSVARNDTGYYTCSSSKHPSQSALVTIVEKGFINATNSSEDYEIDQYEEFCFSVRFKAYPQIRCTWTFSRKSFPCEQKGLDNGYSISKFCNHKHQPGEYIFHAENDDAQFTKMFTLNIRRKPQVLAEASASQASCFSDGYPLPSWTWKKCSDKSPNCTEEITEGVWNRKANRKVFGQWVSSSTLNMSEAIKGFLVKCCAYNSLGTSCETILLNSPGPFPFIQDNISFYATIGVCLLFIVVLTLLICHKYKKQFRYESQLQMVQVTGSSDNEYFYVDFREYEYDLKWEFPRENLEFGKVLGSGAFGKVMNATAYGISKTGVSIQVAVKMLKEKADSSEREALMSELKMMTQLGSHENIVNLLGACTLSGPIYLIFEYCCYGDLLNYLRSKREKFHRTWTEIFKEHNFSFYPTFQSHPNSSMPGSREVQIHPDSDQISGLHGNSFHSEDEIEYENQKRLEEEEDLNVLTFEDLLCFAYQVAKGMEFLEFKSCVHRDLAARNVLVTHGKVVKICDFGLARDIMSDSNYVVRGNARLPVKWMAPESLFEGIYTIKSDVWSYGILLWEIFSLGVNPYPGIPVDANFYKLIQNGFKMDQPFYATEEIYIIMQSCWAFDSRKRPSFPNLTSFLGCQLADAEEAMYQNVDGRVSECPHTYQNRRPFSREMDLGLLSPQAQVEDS
Data set [8] concerns the target Interleukin-1 receptor-associated kinase 4 (Homo sapiens) (UniProt Q9NWZ3). Description: Inhibition of IRAK4 (unknown origin) at 10 uM.
Data set [9] deals with Tyrosine-protein kinase JAK3 (Homo sapiens) (UniProt P52333). The data set is described as follows: Inhibition of JAK3 (unknown origin) at 10 uM.
Data set [10] concerns Rattus norvegicus. The data set is described as follows: Protection against 6-OHDA induced parkinsonian motor deficit in Sprague-Dawley rat assessed as increase in rearing time at 30 mg/kg, ip after 28 days post surgery. It counts as functional, organism-based. An outline of the steps:
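Adult male Sprague−Dawley rats with bilateral 6-OHDA striatal lesions given compound 30 mg/kg ip or vehicle at T0; spontaneous locomotor activity (active time, slow activity, rearing) counted in 5-min bins versus pre-surgery vehicle; n = 10.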

The test system of data set [11] is Brain. Description: Fraction unbound in Sprague-Dawley rat brain at 30 mg/kg, ip after 30 mins. It counts as ADME, organism-based. To be noted: in vivo, 0.5 h.
Data set [12] in a line: AUC (0 to infinity) in Sprague-Dawley rat plasma at 30 mg/kg, ip administered as single dose by LC-MS/MS analysis. Also noted: dose 30 mg/kg, time infinity, route intraperitoneal. It counts as ADME, organism-based. In short, it runs like this:
(§1)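 Rats dosed ip at 10 or 30 mg/kg. Plasma Cmax, Tmax, half-life and AUC0–inf were determined. Brain concentration was measured 30 min postdose, and brain/plasma ratio was taken at 30 min. Values are the mean (±SEM) of 3 rats.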

Data set [13] concerns the target Amine oxidase [flavin-containing] A (Homo sapiens, UniProt P21397). The data set is described as follows: Activity at MAO-A (unknown origin) up to 10 uM. It counts as ADME.
In data set [14] the target is Amine oxidase [flavin-containing] B (Homo sapiens, UniProt P27338). Description: Activity at MAO-B (unknown origin) up to 10 uM. It counts as ADME.
Amine oxidase [flavin-containing] B, sequence (P27338 whole entry): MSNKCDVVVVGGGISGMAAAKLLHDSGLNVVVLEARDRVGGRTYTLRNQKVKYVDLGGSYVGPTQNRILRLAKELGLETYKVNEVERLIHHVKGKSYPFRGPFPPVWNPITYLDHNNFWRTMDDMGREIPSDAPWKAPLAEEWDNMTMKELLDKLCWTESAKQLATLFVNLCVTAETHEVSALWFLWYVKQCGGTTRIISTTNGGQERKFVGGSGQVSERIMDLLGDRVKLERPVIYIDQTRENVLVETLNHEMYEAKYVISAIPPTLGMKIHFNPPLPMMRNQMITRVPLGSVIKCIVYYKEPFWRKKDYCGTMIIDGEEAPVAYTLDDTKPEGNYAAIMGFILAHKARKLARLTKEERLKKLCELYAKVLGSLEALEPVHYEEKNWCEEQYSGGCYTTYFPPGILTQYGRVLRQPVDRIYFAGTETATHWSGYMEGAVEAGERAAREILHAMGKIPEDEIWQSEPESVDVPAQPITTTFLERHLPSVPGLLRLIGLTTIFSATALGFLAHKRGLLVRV
Data set [15] in a line: Half life in Sprague-Dawley rat at 1 mg/kg, iv administered as single dose by LC-MS/MS analysis. It counts as ADME, organism-based. To be noted: in vivo. An outline of the steps:
(§2)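 Single iv dose, 1 mg/kg in rat or 2 mg/kg in mouse; plasma PK parameters derived; brain/plasma ratio taken at 1 h postdose (rat) or 30 min postdose (mouse). Mean of 3 rats; 2 mice for mouse Cmax and brain/plasma.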

In another data set the test system is Mus musculus. The data set is described as follows: Half life in C57BL/6 mouse at 2 mg/kg, iv administered as single dose by LC-MS/MS analysis. It counts as ADME, organism-based. As to conditions: in vivo. An outline of the steps: as §2
The nature of data set [16]: Plasma clearance in Sprague-Dawley rat at 1 mg/kg, iv administered as single dose by LC-MS/MS analysis. It counts as ADME, organism-based. An outline of the steps:
as §2

Data set [17] is described as follows: Tmax in C57BL/6 mouse plasma at 10 mg/kg, po administered as single dose by LC-MS/MS analysis. It counts as ADME, organism-based. In short, it runs like this: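 Single-dose plasma PK after ip (10 or 30 mg/kg) or oral (10 mg/kg) dosing in rats, and oral 10 mg/kg dosing in mice. […] Values are mean ±SEM of 3 rats or 2 mice.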
A short description of data set [18]: Half life in Sprague-Dawley rat plasma at 10 mg/kg, po administered as single dose by LC-MS/MS analysis. It counts as ADME, organism-based. In short, it runs like this:
(§3)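 Single dose ip (10 or 30 mg/kg, rat) or oral (10 mg/kg, rat or mouse); plasma Cmax, Tmax, half-life, AUC0−inf derived; brain concentration and brain/plasma ratio at 30 min postdose. Mean of 3 rats or 2 mice.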

Data set [19] in a line: AUC (0 to infinity) in Sprague-Dawley rat plasma at 10 mg/kg, ip administered as single dose by LC-MS/MS analysis. It counts as ADME, organism-based. Details: dose 10 mg/kg, time infinity, route intraperitoneal. An outline of the steps:
as §1

The nature of data set [20]: Drug uptake in Sprague-Dawley rat brain at 10 mg/kg, po after 30 mins post dose administered as single dose by LC-MS/MS analysis. It counts as ADME, organism-based. To be noted: read-out: Drug uptake. An outline of the steps: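 Rats given a single oral dose of 10 mg/kg. The first plasma sample was taken at 15 min, and sampling continued to 24 h postdose. Brain was sampled at 30 min. Values are the mean (±SEM) of 3 rats.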

The nature of data set [21]: Drug uptake in C57BL/6 mouse brain at 10 mg/kg, po after 30 mins post dose administered as single dose by LC-MS/MS analysis. It counts as ADME, organism-based. To be noted: read-out: Drug uptake. In short, it runs like this: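 Mice given 10 mg/kg orally. Plasma Cmax was determined and brain concentration measured at 30 min postdose. Values are the mean (±SEM) of 2 mice.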

A short description of data set [22]: Ratio of drug level in C57BL/6 mouse brain to plasma at 10 mg/kg, po after 30 mins post dose administered as single dose by LC-MS/MS analysis. It counts as ADME, organism-based. To be noted: read-out: BPR. In short, it runs like this: as §3
Data set [23] can be described thus: Ratio of drug uptake in Sprague-Dawley rat brain at 10 mg/kg, po to EC50 for rat mGlu4 receptor expressed in HEK293 cells. An outline of the steps: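 Rats received a single ip or oral dose. Brain concentration was measured 30 min postdose, mean of 3 rats, and divided by the EC50 measured in cell lines overexpressing rat mGluR4.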
Data set [24] is described as follows: Drug uptake in Sprague-Dawley rat brain at 30 mg/kg, ip after 60 mins. As to conditions: read-out: Drug uptake. It counts as ADME, organism-based.
A short description of data set [25]: Drug uptake in Sprague-Dawley rat brain at 30 mg/kg, ip after 240 mins. It counts as ADME, organism-based. As to conditions: read-out: Drug uptake.
Data set [26] concerns Brain. The data set is described as follows: Fraction unbound in Sprague-Dawley rat brain at 30 mg/kg, ip after 120 mins. It counts as ADME, organism-based. As to conditions: in vivo, 2 h.

For orientation: inhibition means how much of the control response was suppressed. Usually AUC(0-inf) stands for the area under the concentration-time curve extrapolated to infinity. A high value points to more exposure. A word on the half-life: it is the time needed for the level to fall by half in the phase considered. Read a low half-life as rapid decline. By clearance is commonly meant the volume of plasma or blood freed of the substance per unit of time. Usually Tmax stands for the time at which the peak concentration occurs.

Active and inactive are the calls of the source.

D(2) dopamine receptor (Homo sapiens), sequence (P14416 whole entry): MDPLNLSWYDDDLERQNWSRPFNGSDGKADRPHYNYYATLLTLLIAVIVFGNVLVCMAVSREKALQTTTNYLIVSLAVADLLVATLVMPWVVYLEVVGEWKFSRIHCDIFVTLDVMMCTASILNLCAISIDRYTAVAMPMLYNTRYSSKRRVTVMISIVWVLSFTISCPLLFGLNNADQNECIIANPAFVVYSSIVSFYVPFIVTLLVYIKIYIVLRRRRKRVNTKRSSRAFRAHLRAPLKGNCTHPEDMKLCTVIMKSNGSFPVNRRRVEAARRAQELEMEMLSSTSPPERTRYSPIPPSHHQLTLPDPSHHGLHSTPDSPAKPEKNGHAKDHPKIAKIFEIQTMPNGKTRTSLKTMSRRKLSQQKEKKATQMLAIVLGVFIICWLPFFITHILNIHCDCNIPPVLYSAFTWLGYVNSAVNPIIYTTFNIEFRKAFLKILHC
Interleukin-1 receptor-associated kinase 4 (Homo sapiens), sequence (Q9NWZ3 whole entry): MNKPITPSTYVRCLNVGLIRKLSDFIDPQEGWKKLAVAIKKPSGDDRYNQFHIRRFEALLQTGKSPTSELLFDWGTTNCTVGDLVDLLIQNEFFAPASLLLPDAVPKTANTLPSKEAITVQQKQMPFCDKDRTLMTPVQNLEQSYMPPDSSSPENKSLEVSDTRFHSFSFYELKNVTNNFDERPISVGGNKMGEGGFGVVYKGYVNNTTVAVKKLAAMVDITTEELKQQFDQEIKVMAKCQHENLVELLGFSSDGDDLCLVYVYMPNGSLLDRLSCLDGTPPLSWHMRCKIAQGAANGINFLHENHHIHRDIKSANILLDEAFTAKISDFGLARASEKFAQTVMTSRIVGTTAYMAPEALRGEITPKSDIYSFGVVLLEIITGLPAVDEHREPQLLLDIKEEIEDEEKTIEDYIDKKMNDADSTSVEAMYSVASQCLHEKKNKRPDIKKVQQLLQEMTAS
Amine oxidase [flavin-containing] A, sequence (P21397 whole entry): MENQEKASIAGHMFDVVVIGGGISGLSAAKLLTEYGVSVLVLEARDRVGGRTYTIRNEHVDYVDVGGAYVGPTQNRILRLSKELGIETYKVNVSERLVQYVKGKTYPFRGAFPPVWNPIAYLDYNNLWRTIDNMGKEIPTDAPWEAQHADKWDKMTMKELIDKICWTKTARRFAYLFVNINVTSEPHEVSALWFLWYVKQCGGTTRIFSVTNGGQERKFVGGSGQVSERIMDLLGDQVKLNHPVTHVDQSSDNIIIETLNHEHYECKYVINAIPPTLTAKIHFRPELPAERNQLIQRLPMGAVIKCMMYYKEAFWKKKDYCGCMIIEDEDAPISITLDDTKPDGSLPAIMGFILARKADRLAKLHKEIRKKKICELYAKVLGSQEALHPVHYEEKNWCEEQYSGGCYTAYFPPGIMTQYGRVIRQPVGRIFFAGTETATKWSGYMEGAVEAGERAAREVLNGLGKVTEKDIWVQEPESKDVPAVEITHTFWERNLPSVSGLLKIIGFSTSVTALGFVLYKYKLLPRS

On to `O/N=c1\cc(-c2cc3cccn3cn2)oc2ccc(OCCN3CCOCC3)cc12` [listing 1 of 2 here], for which the Selectivity ratio in the data set filed under Homo sapiens is 13. For the same compound, the result (in data set [1]; in the data set listed under Rattus norvegicus [2]; in data set [3]; in [4]; in [5]; in data set [6]) was inactive. Further, the inhibition in data set [7] was determined as 64%. For the same compound, the inhibition result in data set [8] and in [9] was “inactive” each time. Also, the outcome in the data set with Rattus norvegicus [10] was Active.
Consider `O/N=c1\cc(-c2cc3cccn3cn2)oc2ccc(OCCN3CCOCC3)cc12` [listing 2 of 2 here], for which the “Drug uptake(free)” value with Brain [11] amounted to 173 ng/g; in the data set on Brain [26], 13 ng/g. The AUC(0-inf) was 11300 ng·h/mL in [12] and 2240 ng·h/mL in data set [19]. For the same compound, the Activity result in data set [13] and in data set [14] was “Not Active” throughout. For the same compound, the half-life in data set [15] was 44 min; in data set [18], 438 min. The compound further showed a t1/2 with Mus musculus of 12 min. The same compound displayed a clearance in [16] of 113 mL/min/kg. Also, the Tmax in data set [17] is 30 min. Further, the concentration at 0.5 h in data set [20] is 454 ng/g; in data set [21], 390 ng/g. Also, the Kp at 0.5 h in data set [22] was 1.7. Also, the Ratio in [23] is given as 0.3. Further, the concentration at 1 h in [24] was found to be 12000 ng/g. In addition, in [25], the concentration at 4 h came to 322 ng/g.
